Assay results from PMC5115981 (Cancer chemotherapy and pharmacology, 2016).

How the values were obtained:
Assay type in all cases: in vivo, mouse
mice [1] = assay: Single dose IV toxicity study in mice; details: single IV dose 4 mg/kg
In short: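 Male and female heterozygous Foxn1nu/Foxn1+ mice, 5 per group, fasted overnight. Single 4 mg/kg IV tail-vein dose from a 0.4 mg/mL solution in 10% Solutol HS15 in sterile water (0.01 ml/g), alongside vehicle-treated mice. Body weights and clinical signs followed over 14 days, then necropsy for gross pathology. The dose tested was capped by maximum solubility.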

mice [2] = assay: Multiple dose; details: IV daily for 5 days at 4, 2.7, 1.3 mg/kg, female mice
In short: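 Female heterozygous Foxn1nu/Foxn1+ mice, 5 per group, fasted overnight before dosing. Test compound given IV by lateral tail vein daily for 5 days, in 10% Solutol HS15 in sterile water at 0.01 ml/g body weight; a vehicle group was included. Body weights tracked before, during and after dosing over a 14 day observation period, followed by necropsy for gross pathology.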

[3] = Single dose pharmacokinetics in mice; details: female, heterozygous Foxn1nu/Foxn1+, mouse; for Cmax: mice
In short: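 Fasted female heterozygous Foxn1nu/Foxn1+ mice, 3 per time point (5–1440 min), received a single dose by one of three routes: 4.0 mg/kg in 10% Solutol HS IV via tail vein; the same formulation by oral gavage; or 30 mg/kg PO in 1% CMC suspension. Vehicle controls were taken at 5 and 1440 min. Sampling: cardiac-puncture EDTA plasma, tissues including brain, and metabolic-cage urine. Analysis by LC-MS/MS with a deuterated internal standard. Group means underwent non-compartmental analysis; […].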

## COc1ccc(C2=Nn3c(nnc3-c3cc(-c4ccc(Cl)cc4)n[nH]3)SC2C)cc1 (stereo not drawn) [UPCDC-10205, 3-(3-(4-chlorophenyl)-1H-pyrazole-5-yl)-6-(4-methoxyphenyl)-7-methyl-7H-[1,2,4]triazolo[3,4-b][1,3,4]thiadiazine]
Mice [1]; male and female mice, 14 day observation, 4 mg/kg
  clinical appearance after single dose: not toxic
Mice [1]; necropsy after 14 day observation
  gross pathology upon necropsy after single dose: no gross pathology was detected
Mice [1]; within first 24 h after injection
  body weight after single dose: no apparent weight loss
Mice [2]
  body weights vs vehicle control group, multiple dose: no statistical differences
  gross pathology upon necropsy, multiple dose: no signs of gross pathology
Mice [2]; 14 day observation
  signs or symptoms of toxicity, multiple dose: not toxic
[3]; brain, iv, 4 mg/kg
  AUC(0-t): 1730 ng·h/mL
  Tmax: 15 min
[3]; brain, iv, 4 mg/kg, IV 4 mg/kg in 10% Solutol HS, brain
  Cmax: 1640 ng/mL
[3]; brain, po, 4 mg/kg
  AUC(0-t): 30 ng·h/mL
  Tmax: 60 min
[3]; brain, po, 4 mg/kg, PO 4 mg/kg in 10% Solutol HS, brain
  Cmax: 15.4 ng/mL
[3]; brain, po, 30 mg/kg
  AUC(0-t): 33.4 ng·h/mL
  Tmax: 5 min
[3]; brain, po, 30 mg/kg, PO 30 mg/kg suspension in 1% CMC, brain
  Cmax: 49 ng/mL
[3]; kidney, iv, 4 mg/kg
  AUC(0-t): 3240 ng·h/mL
  Tmax: 5 min
[3]; kidney, iv, 4 mg/kg, IV 4 mg/kg in 10% Solutol HS, kidney
  Cmax: 4620 ng/mL
[3]; kidney, po, 4 mg/kg
  AUC(0-t): 428 ng·h/mL
  Tmax: 30 min
[3]; kidney, po, 4 mg/kg, PO 4 mg/kg in 10% Solutol HS, kidney
  Cmax: 308 ng/mL
[3]; kidney, po, 30 mg/kg
  AUC(0-t): 272 ng·h/mL
  Tmax: 5 min
[3]; kidney, po, 30 mg/kg, PO 30 mg/kg suspension in 1% CMC, kidney
  Cmax: 404 ng/mL
[3]; liver, iv, 4 mg/kg
  AUC(0-t): 1470 ng·h/mL
  Tmax: 30 min
[3]; liver, iv, 4 mg/kg, IV 4 mg/kg in 10% Solutol HS, liver
  Cmax: 2780 ng/mL
[3]; liver, po, 4 mg/kg
  AUC(0-t): 300 ng·h/mL
  Tmax: 5 min
[3]; liver, po, 4 mg/kg, PO 4 mg/kg in 10% Solutol HS, liver
  Cmax: 220 ng/mL
[3]; liver, po, 30 mg/kg
  AUC(0-t): 542 ng·h/mL
  Tmax: 5 min
[3]; liver, po, 30 mg/kg, PO 30 mg/kg suspension in 1% CMC, liver
  Cmax: 564 ng/mL
[3]; lung, iv, 4 mg/kg
  AUC(0-t): 2680 ng·h/mL
  Tmax: 5 min
[3]; lung, iv, 4 mg/kg, IV 4 mg/kg in 10% Solutol HS, lung
  Cmax: 4490 ng/mL
[3]; lung, po, 4 mg/kg
  AUC(0-t): 630 ng·h/mL
  Tmax: 4.98 min
[3]; lung, po, 4 mg/kg, PO 4 mg/kg in 10% Solutol HS, lung
  Cmax: 414 ng/mL
[3]; lung, po, 30 mg/kg
  AUC(0-t): 186 ng·h/mL
  Tmax: 5 min
[3]; lung, po, 30 mg/kg, PO 30 mg/kg suspension in 1% CMC, lung
  Cmax: 331 ng/mL
[3]; muscle, iv, 4 mg/kg
  AUC(0-t): 1630 ng·h/mL
  Tmax: 15 min
[3]; muscle, iv, 4 mg/kg, IV 4 mg/kg in 10% Solutol HS, muscle
  Cmax: 1900 ng/mL
[3]; muscle, po, 4 mg/kg, PO 4 mg/kg in 10% Solutol HS, muscle
  Cmax: 51.2 ng/mL
[3]; muscle, po, 30 mg/kg
  AUC(0-t): 140 ng·h/mL
  Tmax: 5 min
